For assay [1], the system named is Syrian golden hamster. The assay is described as follows: Induction of reverse cholestrol transport in high fat diet-induced dyslipidemia Syrian Golden hamster model assessed as increase in SCARB1 mRNA expression in liver at 100 mg/kg, po administered for 1 week by qRT-PCR analysis. The settings on record: Mesocricetus auratus. In kind it is functional, organism-based.

The test system of assay [2] is C3H 10T1/2. The assay is described as follows: Anti-adipogenic activity in mouse C3H10T1/2 cells assessed as reduction in lipid accumulation at early differentiation stage at 20 uM measured up to 3 days by Oil Red O staining based leica microscopy. Type of assay: functional, cell-based. Summed up:
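3T3-L1 or C3H10T1/2 cells given 20 µM compound in differentiation media for varied time periods, then stained with Oil red O. Imaged by microscopy at 10x, representative of three independent experiments.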

The species entered for assay [3] is Mus musculus. Briefly: Activation of Wnt3a/beta-catenin in mouse 3T3L1 cells assessed as down-regulation of CDK2 expression at 20 uM after 16 to 24 hrs by Western blot analysis. In kind it is cell-based. Summed up: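 3T3-L1 cells given MDI differentiation media (0.5 mM IBMX, 5 µg/ml insulin, 250 nM dexamethasone) with or without 20 µM compound. Proteins isolated at 16 and 24 h and probed by Western blot for CDK2, CDK4, CDK6, cyclin D1 and D3. Densitometry normalized to actin, n=3, mean ± SD, Student t test.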
Background: Immunoblotting shows a protein as a band on a membrane.

The species named for assay [4] is Mus musculus. Briefly: Activation of Wnt3a/beta-catenin in mouse 3T3L1 cells assessed as down-regulation of CDK4 expression at 20 uM after 16 to 24 hrs in presence of FH353 by Western blot analysis. Type of assay: cell-based. The method, boiled down: (§1)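 Confluent 3T3-L1 cells given differentiation media (IBMX/insulin/dexamethasone) with 20 µM compound, with or without the β-catenin/TCF inhibitor FH353 (10 µM). Proteins isolated at 16 and 24 h and Western blotted after SDS-PAGE and nitrocellulose transfer. Blocking in 5% milk/TBS-T, primary antibody overnight at 4 °C, chemiluminescent detection, β-actin control, three independent experiments.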

For assay [5], the species on record is Mus musculus. Briefly: Activation of Wnt3a/beta-catenin in mouse 3T3L1 cells assessed as down-regulation of CDK6 expression at 20 uM after 16 to 24 hrs in presence of FH353 by Western blot analysis. Type of assay: cell-based. The method, boiled down:
as §1

The species entered for assay [6] is Mus musculus. Briefly: Activation of Wnt3a/beta-catenin in mouse 3T3L1 cells assessed as down-regulation of C/EBPalpha expression at 20 uM after 2 to 6 days in presence of FH353 by Western blot analysis. Type of assay: cell-based.
Assay [7] is filed under the species Mus musculus. Briefly: Activation of Wnt3a/beta-catenin in differentiated mouse 3T3L1 cells assessed as down-regulation of PPARgamma protein expression at 20 uM after 16 to 24 hrs by Western blot analysis. The method, boiled down:
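3T3-L1 preadipocytes grown to confluence in high-glucose DMEM/10% FBS, then given differentiation media (0.5 mM IBMX, 5 µg/ml insulin, 250 nM dexamethasone) with or without 20 µM compound. Protein isolated at set time points, lysed with protease/phosphatase inhibitors, BCA-quantified, resolved by 8–12% SDS-PAGE, immunoblotted with ECL detection. β-actin loading control, densitometry normalized to actin, n=3.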

Each structure is given as a SMILES string. Activity calls are given as the source filed them. The rule behind the calls is not given here.

On to `Cc1ccc(S(=O)(=O)N(Cc2cn(Cc3cccc(F)c3F)nn2)Cc2cn(S(=O)(=O)c3ccc(C)cc3)c3ccccc23)cc1`, for which the result in assay [1], in assay [2], in assay [3] and in assay [7] was Active. Besides, the result in assay [4], in assay [5] and in assay [6] was inactive.

The record behind these values is ChEMBL document CHEMBL4138193, “Novel indole and triazole based hybrid molecules exhibit potent anti-adipogenic and antidyslipidemic activity by activating Wnt3a/β-catenin pathway” (Eur J Med Chem, 2018).
